Assay results pooled from the literature.
Protocols differ between the studies behind these lines.

Oc1cc(Br)cc(Br)c1Oc1ccc(Br)cc1Br — Km (Sulfotransferase 1B1 (SULT1B1, Homo sapiens, UniProt O43704); enzyme activity, substrate): 26.7 µM
Nc1ncc(-c2nc(N3CCOCC3)nc(N3CCOCC3)n2)c(C(F)F)n1 — remaining binding (Serine/threonine-protein kinase tousled-like 2 (TLK2, Homo sapiens, UniProt Q86UE8); binding, competition with immobilised ligand; 10 µM): 100%
CCN(CC)CCCC[C@H](NC(=O)[C@H](CC(C)C)NC(=O)[C@H](C)NC(=O)[C@H](Cc1ccccc1)NC(=O)c1ccc(C(C)(C)C)cc1)C(=O)N[C@@H](CO)C(=O)OC — remaining binding (Kappa-type opioid receptor (Oprk1, Rattus norvegicus, UniProt P34975); ligand displacement, radioligand; 10 µM): 9.5%
CCOC(=O)c1ccc(OC(=O)CCCCCNC(=N)N)cc1 — inhibition (Ubiquitin carboxyl-terminal hydrolase 2 (USP2, Homo sapiens, UniProt O75604); enzyme activity, inhibitor; 10 µM): 2%
O=C1CC(c2c(O)cccc2O)Oc2cc(O)cc(O)c21 (centres unmarked) — inhibition (Replicase polyprotein 1ab, main protease (rep, Severe acute respiratory syndrome coronavirus 2, UniProt P0DTD1); enzyme activity, inhibitor; 20 µM): 26.5%
Cc1nn(C)cc1-c1nc2c(N3CCN(Cc4ccc(Cl)cc4)CC3)c(Cl)cnc2[nH]1 — remaining binding (Bone morphogenetic protein receptor type-1B (BMPR1B, Homo sapiens, UniProt O00238); binding, competition with immobilised ligand; 1 µM): 100%
CC(C)C[C@H](NC(=O)[C@H]1O[C@@H]1C(=O)O)C(=O)NCCCCN=C(N)N — inhibition (Cathepsin S (CTSS, Homo sapiens, UniProt P25774); enzyme activity, inhibitor; 0.5 µM): 97%
COc1ncccc1-c1cnn2ccc(N3CCN(C(=O)OC(C)C)CC3)nc12 — remaining binding (Cyclin-dependent kinase-like 2 (CDKL2, Homo sapiens, UniProt Q92772); binding, competition with immobilised ligand; 1 µM): 53%
